EBI2 antag: EBI2 receptor antagonists, beta-arrestin recruitment, primary screen, cell-based, luminescence, 7a,25-OHC stimulation, uHTS; inhibition, % at 5 µM; hit rate 0.81% among 360,000; 7a,25-OHC stimulated; in the data active = inhibition above about 38%;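 also: enzyme fragment complementation signal reports receptor beta-arrestin coupling in cells; 0% = agonist plus DMSO wells and 100% = wells without agonist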
CXCR6 inh: CXCR6 receptor inhibitors, primary screen, cell-based, beta-arrestin, luminescence, CHO-K1 PathHunter, 1536-well. hit rate 0.36% among 360,000. AID 602244, 2012. C-X-C chemokine receptor type 6 (Homo sapiens), O00574. inhibition, % at 20 µM; in the data active = inhibition above about 34%, passing the limit was not always enough;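 also: antagonist mode with CXCL16 agonist at 10 nM final; 0% = 10 nM CXCL16 with DMSO and 100% = unstimulated wells without agonist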
CCR6 antagonist: CCR6 receptor antagonists, primary screen, cell-based, CHO-K1, luminescence, beta-arrestin, uHTS; C-C chemokine receptor type 6 (Homo sapiens), P51684; hit rate 0.49% among 340,000; inhibition, % at 20 µM; CHO-K1 CCR6 PathHunter beta-arrestin, CCL20-stimulated;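 active = compounds whose inhibition of the agonist-driven luminescence signal at 20 µM reaches about 50%, limit read from the data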;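 also: cells stimulated with CCL20 at 14 nM final; plate controls were DMSO with CCL20 for no effect and DMSO without agonist for full effect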
Target sequence (P51684 whole entry, looked up): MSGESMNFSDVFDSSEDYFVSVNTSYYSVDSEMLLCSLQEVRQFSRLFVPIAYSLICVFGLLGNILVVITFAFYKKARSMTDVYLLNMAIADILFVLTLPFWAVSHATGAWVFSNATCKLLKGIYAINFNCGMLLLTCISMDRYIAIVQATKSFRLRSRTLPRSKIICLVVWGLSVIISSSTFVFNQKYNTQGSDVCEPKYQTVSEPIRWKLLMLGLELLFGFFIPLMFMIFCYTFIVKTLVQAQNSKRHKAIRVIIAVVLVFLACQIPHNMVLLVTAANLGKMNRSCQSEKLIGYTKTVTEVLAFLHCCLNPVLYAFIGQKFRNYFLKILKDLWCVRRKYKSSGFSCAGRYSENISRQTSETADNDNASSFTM
APJ agonist: agonists of human apelin receptor APJ, primary screen, CHO-K1 cells, PathHunter beta-arrestin, luminescence | activation, % at 20 µM | hit rate 0.11% among 330,000 | P35414 | 0% DMSO wells, 100% apelin;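 active = activation more than six SD over the plate average, tested at 20 µM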;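 also: 0% = DMSO alone and 100% = apelin-13 at 10 nM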
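system = engineered CHO-K1 APJ arrestin reporter cells | input = 1000 cells per well | timing = overnight seeding, 90 min compound at 25 °C, 1 h detection | measured by = enzyme-fragment complementation luminescence | read-out = beta-arrestin recruitment to APJ as agonist activity, luminescent signal | control set = negative DMSO alone, positive Apelin-13 at 10 nM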
APJ antagonist: antagonists of human apelin receptor APJ, primary screen, CHO-K1 cells, beta-arrestin complementation, luminescence; P35414; inhibition, % at 20 µM; hit rate 0.32% among 330,000; AID 2521, 2010;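 active = inhibition above about 40% at 20 µM, limit read from the data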;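 also: cells challenged with 10 nM apelin-13 agonist together with compound; plate controls were apelin-13 plus DMSO wells for no effect and DMSO wells lacking apelin-13 for full effect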
CXCR6 confirm: CXCR6 receptor antagonists, confirmation, cell-based, single concentration, beta-arrestin, luminescence; CHO-K1 CXCR6 PathHunter beta-arrestin; shares compounds with CXCR6 inh; AID 602409, 2012; hit rate 65% among 700; inhibition, % at 20 µM;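 active = mean inhibition over four retests above 40%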;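 also: receptor stimulated with 10 nM CXCL16 agonist; beta-galactosidase fragment complementation upon beta-arrestin recruitment to receptor; plate controls were CXCL16 plus DMSO for no effect and DMSO without CXCL16 for full effect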
* marks the source's active call; other numbers are inactive results; · = no result shown. The list is not random: actives were taken first. Their share in the collection is about 1.5%.

SMILES	EBI2 antag	CXCR6 inh	CCR6 antagonist	APJ agonist	APJ antagonist	CXCR6 confirm
CCN(CC(=O)NC(C)(C)C)C(=O)COc1c(Cl)cc(Cl)c2ccc(C)nc12	-16	33*	·	-3	6	37
CC(C)CN1CCC(C(=O)NC(c2ccc(F)cc2)c2ccc3ccccc3n2)CC1 (stereo unspecified)	0	12	·	·	·	·
C/C=C(/C)C(=O)OC1CC(C)(C)C[C@H]2C3=CC[C@@H]4[C@@]5(C)CCC(O[C@@H]6O[C@@H](C(=O)O)[C@@H](O)C(O[C@@H]7OC[C@H](O)[C@@H](O)[C@@H]7O[C@@H]7OC(CO)C(O)[C@@H](O)[C@@H]7O)C6O[C@@H]6OC(CO)C(O)C(O)C6O)[C@@](C)(CO)[C@@H]5CC[C@]4(C)[C@]3(C)CC(O)[C@@]12CO (stereo partly specified)	-15	15	27	12	23	·
COc1cccc(S(=O)(=O)NCc2ccc(C(=O)N3CCN(C)CC3)cc2)c1	-10	-16	5	-1	-30	·
O=C(NNC(=O)c1cc(-c2ccccc2)nn1-c1ccccc1)c1ccccc1	16	46*	·	-5	-10	41*
CCOc1cccc2cc(C(=O)N3CCOCC3)c(=O)oc12	7	8	0	8	30	·
CCCc1ccc(OC(=O)c2cccs2)cc1	-2	50*	5	-4	11	-2
CNC(=O)c1nnsc1S(=O)c1ccc(Cl)cc1 (stereo unspecified)	7	96*	99*	-4	27	97*
FC(F)(F)c1cc(Cl)c2nc(-c3ccccc3)c(Cc3ccccc3)n2c1	-13	3	·	·	·	·
COCCNC(=S)N(C)[C@H]1C[C@H]2c3cc(Oc4ccccc4C)ccc3CCN2C(=O)[C@H]1[C@H](C)O	-6	3	·	·	·	·
COc1ccc(C(=O)N/N=C/c2cccc3cccnc23)cc1	4	52*	23	-4	12	60*
Nc1ccc(Nc2nc(-c3cc4ccccc4oc3=O)cs2)cc1	12	-6	11	-2	-42	·
COc1ccc(C(C(=O)NCc2ccccc2)n2c(=O)c(-c3ccco3)nc3ccccc32)cc1 (stereo unspecified)	-6	·	·	·	·	·
O=C1C=CC2C3C(=O)N(c4ccccc4)C(=O)C3C1N2Cc1ccccc1 (stereo unspecified)	21	51*	59*	·	·	45*
Cc1cc(C)n(C(C[N+](=O)[O-])c2ccc(Cl)cc2)n1 (stereo unspecified)	-8	44*	20	4	-1	19
CCC1CCCCN1CCCn1c(=S)[nH]c2ccccc2c1=O (stereo unspecified)	4	2	37	-1	17	·
Cn1cnc([N+](=O)[O-])c1S(=O)(=O)Oc1ccccc1	11	42*	49	·	·	60*
Nc1cccc2c1C(=O)N(C(=O)/C=C/c1ccc(F)cc1)C2=O	2	48*	61*	0	36	38
CN(c1ccccc1)c1ccc(/C=C/[N+](=O)[O-])cc1	7	71*	·	·	·	63*
COc1ccc(-n2nnnc2S(=O)(=O)CC(=O)N2CCCCC2)cc1	43*	48*	47	-1	25	49*
CC(O)CN(CC(C)O)c1ccc2c(c1)Cc1cc([N+](=O)[O-])ccc1-2 (stereo unspecified)	10	38*	55*	·	·	41*
CCOc1ccc(CNc2ccc(N3CCN(Cc4ccccc4)CC3)cc2)cc1	5	102*	15	8	-21	11
Nc1ccccc1C#CC(=O)c1ccccc1	-10	40*	21	-2	7	59*
C[C@H](CO)N1C[C@H](C)[C@@H](CN(C)C(=O)Nc2ccccc2)Oc2ccc(NS(=O)(=O)c3cn(C)cn3)cc2C1=O	3	-10	5	-1	-1	·
O=C(Nc1nc(-c2ccccc2)c(-c2ccccc2)o1)c1ccc(F)cc1	5	41*	·	-4	16	27

Screening results as filed in PubChem BioAssay.
